A short description of data set [1]: Cytotoxicity against human HeLa229 cells assessed as cell viability at 10 uM after 44 to 48 hrs by resazurin-based fluorometry relative to control. More on the design: species or system HeLa 229. The settings on record: read-out: Activity. The method, boiled down:
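HeLa host cell viability was measured with compound at 10 μM in a resazurin assay, run to exclude host toxicity as the cause of anti-infective activity.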

Data set [2] has as its system Chlamydia trachomatis. Briefly: Antimicrobial activity against Chlamydia trachomatis serovar LGV-L2 454/Bu infected in human HeLa229 cells assessed as concentration required to reduce reinfection levels by >= 95% measured 44 to 48 hrs post infection by DAPI staining-based assay. It counts as functional. Summed up:
(§1)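 HeLa cells were infected with C. trachomatis LGV-L2 and treated with compound. After 48 h the cells were lysed and the recovered bacteria used to infect fresh HeLa cells. Reinfection was quantified as new inclusion forming units versus cells infected with untreated bacteria. The concentration giving 95% reduction (Reinfect95) was determined from fixed concentrations of 2.5, 1.0, 0.5 and 0.25 μM.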

Data set [3] deals with Salmonella typhimurium. Briefly: Mutagenicity in Salmonella typhimurium TA98/TA100 assessed as revertant colonies/plate in presence of rat liver S9 fraction at 10 ug/spot after 2 to 3 days by Ames test. It counts as toxicity. The settings on record: salmonella enterica subsp. enterica serovar typhimurium. Summed up: (§2)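 Mutagenicity was screened by the spot-based Ames test procedure, with compound applied at 10 μg/spot.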
Background: The Ames test detects mutagens through reverse mutation in bacteria.

The next data set relates to Streptococcus agalactiae. In words: Growth inhibition of Streptococcus agalactiae CCUG 4208 at 10 ug/ml after 24 hrs by disk diffusion method. Summed up:
(§3)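 Disk diffusion assay of vaginal flora species (S. aureus, E. coli, L. jensenii, S. agalactiae) and the fungus C. albicans, with compound tested at 10 μg/mL.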
(A growth-free zone around the sample is the usual read-out of agar diffusion tests.)

The subject of another data set is Lactobacillus jensenii. In words: Growth inhibition of Lactobacillus jensenii CCUG 33572 at 10 ug/ml after 24 hrs by disk diffusion method. Summed up:
as §3

Another data set concerns Staphylococcus aureus. Briefly: Growth inhibition of Staphylococcus aureus CCUG 1800 at 10 ug/ml after 24 hrs by disk diffusion method. The method, boiled down: as §3
Data set [4] deals with Salmonella typhimurium. In words: Mutagenicity in Salmonella typhimurium TA1535/TA1538 assessed as revertant colonies/plate in absense of rat liver S9 fraction at 10 ug/spot after 2 to 3 days by Ames test. It counts as toxicity. The settings on record: salmonella enterica subsp. enterica serovar typhimurium. Summed up:
as §2

In data set [5] the test system is Chlamydia trachomatis. In words: Antimicrobial activity against Chlamydia trachomatis serovar D UW-3 infected in human HeLa229 cells assessed as reduction in reinfection levels measured 44 to 48 hrs post infection by DAPI staining-based assay. Format: functional, cell-based. The conditions noted are these: serovar D UW-3, HeLa 229.
Data set [6] deals with Chlamydia trachomatis. Briefly: Antimicrobial activity against Chlamydia trachomatis serovar LGV-L2 454/Bu infected in human HeLa229 cells assessed as reduction in reinfection levels measured 44 to 48 hrs post infection by DAPI staining-based assay. It counts as functional, cell-based. The conditions noted are these: HeLa 229. The method, boiled down: as §1
The subject of the next data set is Escherichia coli. In words: Growth inhibition of Escherichia coli CCUG 17620 at 10 ug/ml after 24 hrs by disk diffusion method. The method, boiled down: as §3
For data set [7], the system named is Chlamydia trachomatis. In words: Antimicrobial activity against Chlamydia trachomatis serovar LGV-L2 454/Bu infected in human HeLa229 cells at 1 uM compound treated during first 24 hrs of infection by DAPI staining-based assay. Format: functional, cell-based. Summed up: (§4)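 Time-of-addition format of the LGV-L2 HeLa infection/reinfection assay. Compound was present during the first 24 h, the second 24 h, or throughout the 48 h infection. Infectivity was then scored against untreated controls.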

Data set [8] relates to Salmonella typhimurium. In words: Mutagenicity in Salmonella typhimurium TA1535/TA1538 assessed as revertant colonies/plate in presence of rat liver S9 fraction at 10 ug/spot after 2 to 3 days by Ames test. Format: toxicity. The conditions noted are these: salmonella enterica subsp. enterica serovar typhimurium. The method, boiled down: as §2
For a further data set, the system named is Candida albicans. In words: Growth inhibition of Candida albicans at 10 ug/ml after 24 hrs by disk diffusion method. Summed up:
as §3

For data set [9], the system named is Chlamydia trachomatis. In words: Antimicrobial activity against Chlamydia trachomatis serovar LGV-L2 454/Bu infected in human HeLa229 cells at 1 uM compound treated during 48 hrs of infection by DAPI staining-based assay. It counts as functional, cell-based. The method, boiled down:
as §4

The test system of data set [10] is Chlamydia trachomatis. In words: Antimicrobial activity against Chlamydia trachomatis serovar LGV-L2 454/Bu expressing mCherry infected in human HeLa cells assessed as reduction in accumulation of BODIPY 22 in bacterial inclusions at 0.5 uM incubated for 48 hrs by BODIPY 22-based confocal microscopy.
The subject of data set [11] is Salmonella typhimurium. In words: Mutagenicity in Salmonella typhimurium TA98/TA100 assessed as revertant colonies/plate in absence of rat liver S9 fraction at 10 ug/spot after 2 to 3 days by Ames test. The settings on record: salmonella enterica subsp. enterica serovar typhimurium. It counts as toxicity. Summed up: as §2

Molecules are shown by their SMILES. Active and inactive are the calls of the source. The calls are words filed in the database; no cut-off is given here. Bounds are passed on as bounds.

One may read the EC50 as the concentration needed to bring the measured effect to its halfway point.

For the compound `Nc1c(Cc2cccc3ccccc23)c(C2CC2)c2n(c1=O)C(c1nc(-c3ccccc3)n[nH]1)CS2` (configuration not stated), the viability at 10 µM in [1] came to 100%. The Activity in the data set on Chlamydia trachomatis [2] was 0.25 µM.
Turning to `O=C(NC1CSc2c(C3CC3)c(Cc3cccc4ccccc34)cc(=O)n21)c1ccccc1` (configuration not stated), the viability at 10 µM in [1] is 114%. Besides, in the data set on Chlamydia trachomatis [2], the Activity is 2.5 µM.
As for `O=c1cc(Cc2cccc3ccccc23)c(C2CC2)c2n1C(c1nnc(-c3ccccc3)o1)CS2` (configuration not stated), the viability at 10 µM in data set [1] turned out to be 103%. In the data set with Chlamydia trachomatis [2], the Activity was 1 µM.
Take `O=c1cc(Cc2cccc3ccccc23)c(C2CC2)c2n1C(n1cc(-c3ccccc3)nn1)CS2` (configuration not stated): in [1], the viability at 10 µM came out at 96%. In addition, the Activity entry was “Non-Toxic” with Salmonella typhimurium [3]; 0.25 µM in the data set on Chlamydia trachomatis [2]; “Non-Toxic” in the data set with Salmonella typhimurium [4]; “Non-Toxic” in the data set on Salmonella typhimurium [8]; “Non-Toxic” in the data set on Salmonella typhimurium [11]. Further, the “growth inhibition (GI)” value in the data set with Streptococcus agalactiae, in the data set with Lactobacillus jensenii, in the data set on Staphylococcus aureus, with Escherichia coli and in the data set with Candida albicans was “Non-Toxic” each time. Moreover, the EC50 in the data set with Chlamydia trachomatis [5] worked out at 37 nM; in the data set on Chlamydia trachomatis [6] it was 18 nM. Besides, in the data set with Chlamydia trachomatis [7], the result was inactive. Moreover, the result in the data set with Chlamydia trachomatis [9] and in the data set on Chlamydia trachomatis [10] was Active.
For the compound `O=c1cc(Cc2cccc3ccccc23)c(C2CC2)c2n1C(c1nc(-c3ccccc3)n[nH]1)CS2` (configuration not stated), the viability at 10 µM in data set [1] was 98%. Further, the Activity in the data set on Chlamydia trachomatis [2] is 0.5 µM.
The like results for `O=c1cc(Cc2cccc3ccccc23)c(C2CC2)c2n1C(c1nc(-c3ccccc3)co1)CS2` (configuration not stated) were, in that order, 83% and 2.5 µM.
In the case of `O=c1cc(Cc2cccc3ccccc23)c(C2CC2)c2n1C(NS(=O)(=O)c1ccccc1)CS2` (configuration not stated), the viability at 10 µM in [1] amounted to 114%. In addition, the Activity in the data set with Chlamydia trachomatis [2] is over 2.5 µM.
For the compound `O=C(NS(=O)(=O)c1ccccc1)C1CSc2c(C3CC3)c(Cc3cccc4ccccc34)cc(=O)n21` (configuration not stated), the viability at 10 µM in [1] is 105%. Further, the Activity in the data set with Chlamydia trachomatis [2] is over 2.5 µM.
Taken in the same sequence, the figures for `O=c1cc(Cc2cccc3ccccc23)c(C2CC2)c2n1C(c1nc(-c3ccccc3)no1)CS2` (configuration not stated) were 99% and over 2.5 µM.
As to `CC(C)(C)OC(=O)NC1CSc2c(C3CC3)c(Cc3cccc4ccccc34)cc(=O)n21` (configuration not stated), the viability at 10 µM in data set [1] amounted to 105%. The Activity in the data set with Chlamydia trachomatis [2] was over 2.5 µM.
As to `Cc1cccc(-c2n[nH]c(C3CSc4c(C5CC5)c(Cc5cccc6ccccc56)cc(=O)n43)n2)c1` (configuration not stated), the viability at 10 µM in data set [1] turned out to be 95%. Further, the Activity with Chlamydia trachomatis [2] was found to be 0.5 µM.
Taken in the same sequence, the figures for `O=c1cc(Cc2cccc3ccccc23)c(C2CC2)c2n1C(c1nc(-c3ccccc3)c[nH]1)CS2` (configuration not stated) were 106% and 2.5 µM.
`Nc1c(Cc2cccc3ccccc23)c(C2CC2)c2n(c1=O)C(C(=O)Nc1ccccc1)CS2` (configuration not stated): the Activity result in the data set on Salmonella typhimurium [3], in the data set on Salmonella typhimurium [4], in the data set on Salmonella typhimurium [8] and in the data set on Salmonella typhimurium [11] was “Non-Toxic” each time.
For `Nc1c(Cc2cccc3ccccc23)c(C2CC2)c2n(c1=O)C(n1cc(-c3ccccc3)nn1)CS2` (configuration not stated), the viability at 10 µM in data set [1] turned out to be 105%. Further, the Activity result in the data set with Salmonella typhimurium [3] is “Non-Toxic”; in the data set with Chlamydia trachomatis [2], 0.25 µM; with Salmonella typhimurium [4], “Non-Toxic”; in the data set with Salmonella typhimurium [8], “Non-Toxic”; in the data set with Salmonella typhimurium [11], “Non-Toxic”. Also, the “growth inhibition (GI)” value with Streptococcus agalactiae, in the data set with Lactobacillus jensenii, in the data set with Staphylococcus aureus, in the data set on Escherichia coli and in the data set with Candida albicans was “Non-Toxic” throughout. The EC50 in the data set on Chlamydia trachomatis [5] turned out to be 35 nM; in the data set with Chlamydia trachomatis [6] it was 13 nM. Further, in the data set on Chlamydia trachomatis [7], the result was inactive. Further, the outcome in the data set on Chlamydia trachomatis [9] and with Chlamydia trachomatis [10] was Active.
For `O=C(CNC(=O)C1CSc2c(C3CC3)c(Cc3cccc4ccccc34)cc(=O)n21)c1ccccc1` (configuration not stated), in data set [1], the viability at 10 µM is 107%. Also, the Activity in the data set with Chlamydia trachomatis [2] was 2.5 µM.
As to `O=c1cc(Cc2cccc3ccccc23)c(C2CC2)c2n1C(c1ncc(-c3ccccc3)s1)CS2` (configuration not stated), in [1], the viability at 10 µM was 97%. In addition, the Activity in the data set with Chlamydia trachomatis [2] was over 2.5 µM.

The values are drawn from ChEMBL document CHEMBL4028882, “Thiazolino 2-Pyridone Amide Isosteres As Inhibitors of Chlamydia trachomatis Infectivity” (J Med Chem, 2017).
